From PMC7089779 (ChemMedChem, 2018)
Where two headings read alike, the source gives them in different places.

Assays:
[1] = Chemical stability of the product; assay type: physicochemical; conditions: in words; cyclises to 25 on recrystallisation from acetonitrile
[2] = tested on: T. brucei brucei trypomastigotes; experiment: Antitrypanosomal activity on T. brucei brucei trypomastigotes; assay type: cell-based, Trypanosoma brucei brucei; conditions: for Antitrypanosomal selectivity Index: CC50 HepG2 / IC50 T. brucei brucei; for times more potent than the meta-substituted analogue: T. brucei brucei IC50, para versus meta (15 vs 16, 21 vs 22)
[3] = tested on: L. infantum axenic amastigotes; experiment: Antileishmanial activity on L. infantum axenic amastigotes; assay type: cell-based; conditions: Leishmania infantum, 48 h, read-out: IC50 L. infantum axenic amastigotes
In short: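 They were moved to RPMI at pH 5.4 for 24 h at 24°C, then 24 h at 37°C, to give axenic amastigotes. Compounds in DMSO (final <0.5% v/v) were tested in duplicate for 48 h at 37°C. Read-out was Steady Glow luminescence. IC50 came from non-linear regression, mean of three independent experiments.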

[4] = Cytotoxic evaluation on HepG2 cell line; assay type: cell-based; conditions: human, HepG2 cells (hepatocarcinoma cell line)
In short: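 HepG2 cells were seeded at 1 × 10^5 cells/mL in Alpha MEM with 10% FBS, 2 mM L-glutamine and antibiotics, and pre-incubated for 24 h at 37°C, 5% CO2. Compounds were added at various concentrations for 72 h, and wells were checked for precipitate. MTT (0.5 mg/mL) was added for 2 h, formazan was dissolved in DMSO, and A570 was read. Doxorubicin was the positive control. CC50 came from non-linear regression, mean of three independent experiments.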

[5] = Cyclic voltammetry, reduction potentials; assay type: physicochemical; conditions: DMSO/TBAPF6, SCE/GC, 1 electron reversible reduction, V versus NHE
[6] = cited from earlier work
HepG2 cell line = conditions: read-out: CC50 HepG2; cited from earlier work
[7] = tested on: T. brucei brucei trypomastigotes; conditions: cited from earlier work
[8] = tested on: T. brucei brucei trypomastigotes wild type strain; conditions: read-out: IC50 T. brucei brucei trypomastigotes wild type strain; cited from earlier work
[9] = tested on: L. infantum axenic amastigotes; conditions: read-out: IC50 L. infantum axenic amastigotes; cited from earlier work
[10] = tested on: T. brucei brucei trypomastigotes NTR over-expressing strain; conditions: wild type IC50 / NTR over-expressing IC50; cited from earlier work
[11] = tested on: T. brucei brucei trypomastigotes NTR over-expressing strain; experiment: Bioactivation study, strain overexpressing the nitroreductase; assay type: cell-based, Trypanosoma brucei; conditions: for IC50: Trypanosoma brucei, 72 h, read-out: IC50 T. brucei brucei trypomastigotes NTR over-expressing strain; for Fold change: wild type IC50 / NTR over-expressing IC50
In short: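 Bloodstream T. brucei S427 'single marker' was grown at 37°C in HMI9-T with 2.5 µg/mL G418. The NTR1-overexpressing line also received 2.5 µg/mL phleomycin, with NTR induced by 1 µg/mL tetracycline 48 h before assay. Triplicate cultures were seeded at 1 × 10^5 cells/mL with inhibitor and counted after 72 h. EC50 came from a two-parameter fit (slope factor m) to background-corrected density as % of uninhibited control. Fold change is wild-type IC50 / overexpressor IC50.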

[12] = tested on: T. brucei brucei trypomastigotes wild type strain; experiment: Bioactivation study, wild type strain; assay type: cell-based; conditions: Trypanosoma brucei, 72 h, read-out: IC50 T. brucei brucei trypomastigotes wild type strain
[13] = Aqueous solubility as observed in the biological assays; assay type: physicochemical; conditions: in words

SMILES	Antitrypanosomal selectivity Index [2]	IC50 [3]	CC50 at 72 h [4]	other results
O=c1[nH]c2c([N+](=O)[O-])cccc2cc1C#Cc1ccccc1 [Compound 24, 8-nitro-3-phenylethynylquinolin-2(1H)-one]				stability [1]: too unstable
O=c1[nH]c2c([N+](=O)[O-])cccc2cc1-c1ccccc1CO [Compound 14, 3-(2-hydroxymethylphenyl)-8-nitroquinolin-2(1H)-one]	>14	22 ± 2 µM	> 100 µM	
O=c1[nH]c2c([N+](=O)[O-])cccc2cc1-c1ccc(C(F)(F)F)cc1 [Compound 7, 8-nitro-3-(4-trifluoromethylphenyl)quinolin-2(1H)-one]		> 6 µM	> 6 µM	E° (reduction potential) [5]: -0.53 V
O=c1[nH]c2c([N+](=O)[O-])cccc2cc1-c1ccc(O)cc1 [Compound 3, 3-(4-hydroxyphenyl)-8-nitroquinolin-2(1H)-one]		> 3 µM	> 3 µM	
O=C(O)c1cccc(-c2cc3cccc([N+](=O)[O-])c3[nH]c2=O)c1 [Compound 22, 3-(3-carboxyphenyl)-8-nitroquinolin-2(1H)-one]	>13	> 100 µM	> 100 µM	
O=c1[nH]c2c([N+](=O)[O-])cccc2cc1Br [Initial Hit, 3-bromo-8-nitroquinolin-2(1H)-one]				genotoxicity in the comet assay [6]: not genotoxic; CC50 (HepG2 cell line): 92 ± 13 µM; Antitrypanosomal selectivity Index ([7]; CC50 HepG2 / IC50 T. brucei brucei): 48; IC50 ([7]; read-out: IC50 T. brucei brucei trypomastigotes): 1.9 ± 0.44 µM; IC50 [8]: 17.7 ± 1 µM; IC50 [9]: 7.1 ± 1.5 µM; Fold change [10]: 4.5
C[C@@H]1[C@H](O)[C@@H](C)/C=C/C=C/C=C/C=C/C=C/C=C/C=C/[C@H](O[C@@H]2O[C@H](C)[C@@H](O)[C@H](N)[C@@H]2O)C[C@@H]2O[C@](O)(C[C@@H](O)C[C@@H](O)[C@H](O)CC[C@@H](O)C[C@@H](O)CC(=O)O[C@H]1C)C[C@H](O)[C@H]2C(=O)O [Amphotericin B, reference compound]		0.06 ± 0.001 µM	7 ± 0.25 µM	
O=c1[nH]c2c([N+](=O)[O-])cccc2cc1-c1ccc(CO)cc1 [Compound 12, 3-(4-hydroxymethylphenyl)-8-nitroquinolin-2(1H)-one]	>13	> 25 µM	> 25 µM	
O=C(O)c1ccccc1-c1cc2cccc([N+](=O)[O-])c2[nH]c1=O [Compound 23, 3-(2-carboxyphenyl)-8-nitroquinolin-2(1H)-one]		> 100 µM	> 100 µM	
COC(=O)c1ccc(-c2cc3cccc([N+](=O)[O-])c3[nH]c2=O)cc1 [Compound 18, 3-(4-methoxycarbonylphenyl)-8-nitroquinolin-2(1H)-one]		> 12.5 µM	> 12.5 µM	
CC1CS(=O)(=O)CCN1/N=C/c1ccc([N+](=O)[O-])o1 (centres unmarked) [Nifurtimox, reference compound]				IC50 [11]: 0.6 ± 0.05 µM; Fold change [11]: 3.1; IC50 [12]: 1.9 ± 0.05 µM
O=c1[nH]c2c([N+](=O)[O-])cccc2cc1-c1ccsc1 [Compound 8, 8-nitro-3-(thiophen-3-yl)quinolin-2(1H)-one]		> 6 µM	> 6 µM	
O=c1[nH]c2c([N+](=O)[O-])cccc2cc1-c1ccc(F)cc1 [Compound 6, 3-(4-fluorophenyl)-8-nitroquinolin-2(1H)-one]		> 6 µM	> 6 µM	
O=[N+]([O-])c1cccc2cc3cc(-c4ccccc4)oc3nc12 [Compound 25, 8-nitro-2-phenyl-furo[2,3-b]quinoline]				aqueous solubility [13]: very poor aqueous solubility
Cc1ccc(C(=O)Nc2ccc(S(=O)(=O)O)c3cc(S(=O)(=O)O)cc(S(=O)(=O)O)c23)cc1NC(=O)c1cccc(NC(=O)Nc2cccc(C(=O)Nc3cc(C(=O)Nc4ccc(S(=O)(=O)O)c5cc(S(=O)(=O)O)cc(S(=O)(=O)O)c45)ccc3C)c2)c1 [Suramin, reference compound]	>3333		> 100 µM	
COc1ccc(-c2cc3cccc([N+](=O)[O-])c3[nH]c2=O)cc1 [Compound 2, 3-(4-methoxyphenyl)-8-nitroquinolin-2(1H)-one]		> 6 µM	> 6 µM	

SMILES	Antitrypanosomal selectivity Index [2]	IC50 [3]	CC50 at 72 h [4]	other results
O=C(O)c1ccc(-c2cc3cccc([N+](=O)[O-])c3[nH]c2=O)cc1 [Compound 21, 3-(4-carboxyphenyl)-8-nitroquinolin-2(1H)-one]	80	> 100 µM	120 ± 7 µM	times more potent than the meta-substituted analogue [2]: 5; IC50 [11]: 4.2 ± 0.2 µM; Fold change [11]: 1.3; IC50 [12]: 5.4 ± 0.12 µM; E° (reduction potential) [5]: -0.56 V
O=c1[nH]c2c([N+](=O)[O-])cccc2cc1-c1ccc(Cl)cc1 [Compound 5, 3-(4-chlorophenyl)-8-nitroquinolin-2(1H)-one]		> 3 µM	> 3 µM	
Nc1ccc(-c2cc3cccc([N+](=O)[O-])c3[nH]c2=O)cc1 [Compound 4, 3-(4-aminophenyl)-8-nitroquinolin-2(1H)-one]		> 3 µM	> 3 µM	
NCCCC(N)(C(=O)O)C(F)F (centres unmarked) [Eflornithine, reference compound]	>6		> 100 µM	
CSc1ccc(OCc2ncc([N+](=O)[O-])n2C)cc1 [Fexinidazole, reference compound]	>250	3.3 ± 0.7 µM	> 100 µM	
O=c1[nH]c2c([N+](=O)[O-])cccc2cc1-c1ccccc1 [Compound 1, 8-nitro-3-phenylquinolin-2(1H)-one]	>2	> 12 µM	> 12 µM	E° (reduction potential) [5]: -0.59 V
O=c1[nH]c2c([N+](=O)[O-])cccc2cc1-c1cccnc1 [Compound 10, 8-nitro-3-(pyridine-3-yl)quinolin-2(1H)-one]	>9	> 50 µM	> 25 µM	
O=Cc1ccccc1-c1cc2cccc([N+](=O)[O-])c2[nH]c1=O [Compound 17, 3-(2-formylphenyl)-8-nitroquinolin-2(1H)-one]	>7	9.8 ± 1.2 µM	> 50 µM	
O=c1[nH]c2c([N+](=O)[O-])cccc2cc1-c1ccco1 [Compound 9, 3-(2-furanyl)-8-nitroquinolin-2(1H)-one]		> 3 µM	> 3 µM	
O=Cc1ccc(-c2cc3cccc([N+](=O)[O-])c3[nH]c2=O)cc1 [Compound 15, 3-(4-formylphenyl)-8-nitroquinolin-2(1H)-one]	60	35 ± 1.7 µM	30 ± 3.7 µM	times more potent than the meta-substituted analogue [2]: 11
O=Cc1cccc(-c2cc3cccc([N+](=O)[O-])c3[nH]c2=O)c1 [Compound 16, 3-(3-formylphenyl)-8-nitroquinolin-2(1H)-one]	>18	10.2 ± 0.6 µM	> 100 µM	
O=c1[nH]c2c([N+](=O)[O-])cccc2cc1-c1cccc(CO)c1 [Compound 13, 3-(3-hydroxymethylphenyl)-8-nitroquinolin-2(1H)-one]	>17	29.3 ± 4.2 µM	> 25 µM	
COc1nc2c([N+](=O)[O-])cccc2cc1-c1ccc(C(=O)O)cc1 [Compound 26, 3-(4-carboxyphenyl)-2-methoxy-8-nitroquinoline]		12.8 µM		
COc1cccc2c1C(=O)c1c(O)c3c(c(O)c1C2=O)C[C@@](O)(C(=O)CO)C[C@@H]3O[C@H]1C[C@H](N)[C@H](O)[C@H](C)O1 [Doxorubicin, reference compound]			0.2 ± 0.02 µM	
CCCCCCCCCCCCCCCCOP(=O)([O-])OCC[N+](C)(C)C [Miltefosine, reference compound]		0.8 ± 0.2 µM	84.5 ± 8.8 µM	
